# Experimental data of several laboratories.
# Lines come from different studies, so protocols differ.
# Target: Dual specificity tyrosine-phosphorylation-regulated kinase 3 (DYRK3, Homo sapiens, UniProt O43781)
# One construct used (O43781 1-588): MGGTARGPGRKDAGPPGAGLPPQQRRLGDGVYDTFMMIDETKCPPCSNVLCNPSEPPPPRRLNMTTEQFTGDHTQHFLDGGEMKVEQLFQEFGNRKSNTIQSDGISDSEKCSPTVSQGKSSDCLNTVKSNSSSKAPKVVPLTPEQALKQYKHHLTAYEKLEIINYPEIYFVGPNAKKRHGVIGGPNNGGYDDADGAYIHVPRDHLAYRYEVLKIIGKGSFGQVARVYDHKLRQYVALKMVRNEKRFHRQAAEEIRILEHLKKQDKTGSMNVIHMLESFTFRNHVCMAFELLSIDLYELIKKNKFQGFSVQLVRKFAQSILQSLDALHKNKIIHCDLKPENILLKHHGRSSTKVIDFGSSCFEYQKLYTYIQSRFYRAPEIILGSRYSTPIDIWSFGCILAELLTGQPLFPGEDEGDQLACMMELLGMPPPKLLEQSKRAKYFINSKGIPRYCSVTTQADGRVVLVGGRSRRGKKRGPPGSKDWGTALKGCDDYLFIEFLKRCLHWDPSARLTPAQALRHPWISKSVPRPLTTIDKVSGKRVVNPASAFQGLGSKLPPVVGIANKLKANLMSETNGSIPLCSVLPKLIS
Structure (SMILES),observed,action,method,concentration,measurement,result
Cn1cncc1C1=CN(c2ncnc3[nH]cnc23)CCS1,enzyme activity,inhibitor,radiometric,2 µM,inhibition,90.9%
COc1cc(-c2cc(-c3ccc(N4CCNCC4)cc3)cnc2C)cc(OC)c1OC,enzyme activity,inhibitor,,1 µM,inhibition,1%
Cc1cc(NC(=O)c2cccc3cc(-c4cccc5[nH]nc(N)c45)ccc23)ccc1F,enzyme activity,inhibitor,,0.1 µM,activity vs control,105%
O=C1NC(=O)c2cc(Nc3ccc(F)cc3)c(Nc3ccc(F)cc3)cc21,cell-free assay,,,0.5 µM,remaining signal,97.1%
O=C(O)c1ccc2c(c1)nc(NCCc1cccc(F)c1)c1ccncc12,enzyme activity,inhibitor,radiometric,1 µM,remaining activity,7%
Cn1cnc(Br)c1C1=CN(c2ncnc3[nH]cnc23)CCS1,enzyme activity,inhibitor,radiometric,2 µM,inhibition,98%
COc1cc2ncnc(Nc3ccc(Oc4ccccc4)c(C)c3C)c2cc1OC,enzyme activity,inhibitor,,1 µM,inhibition,-3%
Nc1nc(Nc2ccccc2)sc1C(=O)c1c(F)cccc1F,enzyme activity,inhibitor,,10 µM,remaining activity,83%
O=C(O)c1ccc2c(c1)nc(Nc1ccc(F)c(Cl)c1)c1ncncc12,enzyme activity,inhibitor,radiometric,1 µM,remaining activity,8%
O=C(Nc1cnn(-c2csc(C(=O)NC3COC3)c2)c1)Nc1ccccc1Cl,enzyme activity,inhibitor,,5 µM,remaining activity,93.3%
O=C(O)c1ccc2c(c1)nc(NCCc1cccc(Cl)c1)c1ncncc12,enzyme activity,inhibitor,radiometric,1 µM,remaining activity,37%
CC/C(=N\NC(=O)NCc1cccc(O)c1)c1ccc(O)c(C)c1O,enzyme activity,inhibitor,,0.1 µM,inhibition,1.6%
COc1cccc(CCNc2nc3cc(C(=O)O)ccc3c3cnccc23)c1,enzyme activity,inhibitor,radiometric,1 µM,remaining activity,11%
Oc1cccc(-c2nc(N3CCOCC3)c3oc4ncccc4c3n2)c1,enzyme activity,inhibitor,,10 µM,remaining activity,64%
